Assay results reported in ChEMBL document CHEMBL1649383, “Mode of action of epoxyphomalins A and B and characterization of related metabolites from the marine-derived fungus Paraconiothyrium sp” (J Nat Prod, 2010).
Values after ≈ are worked out from the molar mass of the structure shown.

Legend:
[1] = Cytotoxicity against human BXF 1218L cells at 10 ug/ml relative to control; type: functional
[2] = Cytotoxicity against human MEXF 514L cells at 0.01 ug/ml relative to control; type: functional
[3] = Cytotoxicity against human LXFA 526L cells at 0.01 ug/ml relative to control; type: functional
[4] = Cytotoxicity against human PXF 1752L cells at 0.1 ug/ml relative to control; type: functional
[5] = Cytotoxicity against human BXF 1218L cells at 0.01 ug/ml relative to control; type: functional
[6] = Cytotoxicity against human UXF 1138L cells at 0.1 ug/ml relative to control; type: functional
[7] = Cytotoxicity against human PC3M cells at 0.01 ug/ml relative to control; type: functional, PC-3M
[8] = Cytotoxicity against human LXFL 529L cells at 10 ug/ml relative to control; type: functional
[9] = Cytotoxicity against human RXF 393NL cells at 0.1 ug/ml relative to control; type: functional
[10] = Cytotoxicity against human GXF251L cells at 0.01 ug/ml relative to control; type: functional
MCF7 [11] = assay: Cytotoxicity against human MCF7 cells at 0.01 ug/ml relative to control; type: functional
[12] = Cytotoxicity against human CNXF 498NL cells at 10 ug/ml relative to control; type: functional
[13] = Cytotoxicity against human MEXF 394NL cells; type: functional, cell-based
Procedure, shortened: (§1)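 Monolayer cell survival and proliferation assay run across a panel of 36 human tumor cell lines, with IC50 determined from the resulting growth data.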

[14] = Cytotoxicity against human LXFL 529L cells at 0.01 ug/ml relative to control; type: functional
[15] = Cytotoxicity against human MAXF 401NL cells at 0.001 ug/ml relative to control; type: functional
DU-145 = assay: Cytotoxicity against human DU145 cells; type: functional, cell-based
Procedure, shortened: (§2)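 Monolayer cell survival and proliferation assay, run within a panel of 36 human tumor cell lines; IC50 determined per cell line.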

[16] = Cytotoxicity against human HNXF 536L cells at 0.01 ug/ml relative to control; type: functional
[17] = Cytotoxicity against human MEXF 462NL cells at 0.01 ug/ml relative to control; type: functional
[18] = Cytotoxicity against human RXF 486L cells at 0.001 ug/ml relative to control; type: functional
NCI-H460 [19] = assay: Cytotoxicity against human H460 cells at 0.01 ug/ml relative to control; type: functional
[20] = Cytotoxicity against human HNXF 536L cells; type: functional, cell-based; procedure, shortened: as §2
[21] = Cytotoxicity against human OVXF 1619L cells at 0.1 ug/ml relative to control; type: functional
[22] = Cytotoxicity against human LXFL 529L cells; type: functional, cell-based
Procedure, shortened: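 Monolayer cell survival and proliferation assay run across a panel of 36 human tumour cell lines; IC50 values determined.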

SF-268 [23] = assay: Cytotoxicity against human SF268 cells at 0.001 ug/ml relative to control; type: functional
MCF7 [24] = assay: Cytotoxicity against human MCF7 cells at 10 ug/ml relative to control; type: functional
[25] = Cytotoxicity against human RXF 486L cells at 10 ug/ml relative to control; type: functional
T-24 [26] = assay: Cytotoxicity against human T24 cells; type: functional, cell-based; procedure, shortened: as §1
CWR22R [27] = assay: Cytotoxicity against human 22Rv1 cells at 0.001 ug/ml relative to control; type: functional
[28] = Cytotoxicity against human RXF 944L cells at 1 ug/ml relative to control; type: functional
[29] = Cytotoxicity against human OVXF 1619L cells at 0.001 ug/ml relative to control; type: functional
[30] = Cytotoxicity against human UXF 1138L cells; type: functional, cell-based; procedure, shortened: as §1
HCT-116 [31] = assay: Cytotoxicity against human HCT116 cells at 0.1 ug/ml relative to control; type: functional
[32] = Cytotoxicity against human LXFL 1121L cells at 0.001 ug/ml relative to control; type: functional
PANC-1 = assay: Cytotoxicity against human PANC1 cells; type: functional, cell-based; procedure, shortened: as §1
CWR22R [33] = assay: Cytotoxicity against human 22Rv1 cells; type: functional, cell-based; procedure, shortened: as §2
[34] = Cytotoxicity against human GXF251L cells at 0.1 ug/ml relative to control; type: functional
NCI-H460 [35] = assay: Cytotoxicity against human H460 cells at 0.1 ug/ml relative to control; type: functional
HCT-116 [36] = assay: Cytotoxicity against human HCT116 cells at 1 ug/ml relative to control; type: functional
[37] = Cytotoxicity against human UXF 1138L cells at 0.01 ug/ml relative to control; type: functional
[38] = Cytotoxicity against human HNXF 536L cells at 0.1 ug/ml relative to control; type: functional
T-24 [39] = assay: Cytotoxicity against human T24 cells at 1 ug/ml relative to control; type: functional
[40] = Cytotoxicity against human MEXF 520L cells at 1 ug/ml relative to control; type: functional
HT-29 [41] = assay: Cytotoxicity against human HT-29 cells at 0.001 ug/ml relative to control; type: functional
OVCAR-3 [42] = assay: Cytotoxicity against human OVCAR3 cells at 10 ug/ml relative to control; type: functional
OVCAR-3 [43] = assay: Cytotoxicity against human OVCAR3 cells at 0.1 ug/ml relative to control; type: functional
SF-268 [44] = assay: Cytotoxicity against human SF268 cells at 0.01 ug/ml relative to control; type: functional
T-24 [45] = assay: Cytotoxicity against human T24 cells at 10 ug/ml relative to control; type: functional
[46] = Cytotoxicity against human MEXF 394NL cells at 0.1 ug/ml relative to control; type: functional
[47] = Cytotoxicity against human MEXF 514L cells at 1 ug/ml relative to control; type: functional
HT-29 [48] = assay: Cytotoxicity against human HT-29 cells at 1 ug/ml relative to control; type: functional
[49] = Cytotoxicity against human LXFA 289L cells at 0.1 ug/ml relative to control; type: functional
[50] = Cytotoxicity against human HNXF 536L cells at 1 ug/ml relative to control; type: functional
[51] = Cytotoxicity against human MEXF 462NL cells at 10 ug/ml relative to control; type: functional
[52] = Cytotoxicity against human LXFA 526L cells at 0.001 ug/ml relative to control; type: functional
[53] = Cytotoxicity against human CNXF 498NL cells at 1 ug/ml relative to control; type: functional
[54] = Cytotoxicity against human MEXF 520L cells at 10 ug/ml relative to control; type: functional

For `C=C1[C@@H](O)[C@H]2O[C@@]2(C[C@H]2C(C)=CC[C@H]3C(C)(C)CCC[C@]23C)[C@@H](O)[C@H]1O` [EPOXYPHOLAMIN D], the Activity [1] was 17%, the Activity [2] was 123% and the Activity [3] was 104%. For the same compound, the Activity [4] was 95%, the Activity [5] was 94% and the Activity [6] was 99%. The Activity [7] was 101%, the Activity [8] was 14% and the Activity [9] was 134%. The Activity [10] was 100%, the Activity (MCF7 [11]) was 102% and the Activity [12] was 4%. The IC50 [13] was 6.76 µM, the IC70 [13] was 4.64 µg/mL (≈ 12.8 µM) and the IC90 [13] was 8.8 µg/mL (≈ 24.3 µM). The Activity [14] was 99%, the Activity [15] was 106% and the IC50 (DU-145) was 8.99 µM. The IC70 (DU-145) was 5.88 µg/mL (≈ 16.2 µM), the IC90 (DU-145) was 10.6 µg/mL (≈ 29.3 µM) and the Activity [16] was 76%. The Activity [17] was 122%, the Activity [18] was 95% and the Activity (NCI-H460 [19]) was 98%. The IC50 [20] was 7.92 µM, the IC70 [20] was 5 µg/mL (≈ 13.8 µM) and the IC90 [20] was 8.7 µg/mL (≈ 24 µM). The Activity [21] was 81%, the IC50 [22] was 8.58 µM and the IC70 [22] was 5.95 µg/mL (≈ 16.4 µM). For the same compound, the IC90 [22] was 11.4 µg/mL (≈ 31.4 µM), the Activity (SF-268 [23]) was 106% and the Activity (MCF7 [24]) was 5%. The Activity [25] was 10%, the IC50 (T-24 [26]) was 12 µM and the IC70 (T-24 [26]) was 6.41 µg/mL (≈ 17.7 µM). It also gave an IC90 (T-24 [26]) of 9.44 µg/mL (≈ 26 µM), an Activity (CWR22R [27]) of 92% and an Activity [28] of 102%. The Activity [29] was 122%, the IC50 [30] was 6.15 µM and the IC70 [30] was 4.64 µg/mL (≈ 12.8 µM). It also gave an IC90 [30] of 9.64 µg/mL (≈ 26.6 µM), an Activity (HCT-116 [31]) of 108% and an Activity [32] of 116%. The IC50 (PANC-1) was 5.43 µM, the IC70 (PANC-1) was 4.2 µg/mL (≈ 11.6 µM) and the IC90 (PANC-1) was 8.93 µg/mL (≈ 24.6 µM). It also gave an IC50 (CWR22R [33]) of 2.48 µM, an IC70 (CWR22R [33]) of 3.06 µg/mL (≈ 8.45 µM) and an IC90 (CWR22R [33]) of 10.6 µg/mL (≈ 29.4 µM). The Activity [34] was 112%, the Activity (NCI-H460 [35]) was 91% and the Activity (HCT-116 [36]) was 87%. The Activity [37] was 107%, the Activity [38] was 98% and the Activity (T-24 [39]) was 126%. It also gave an Activity [40] of 86%, an Activity (HT-29 [41]) of 97% and an Activity (OVCAR-3 [42]) of 13%. It also gave an Activity (OVCAR-3 [43]) of 91%, an Activity (SF-268 [44]) of 97% and an Activity (T-24 [45]) of 7%. The Activity [46] was 99%, the Activity [47] was 115% and the Activity (HT-29 [48]) was 121%. For the same compound, the Activity [49] was 106%, the Activity [50] was 88% and the Activity [51] was 12%. The Activity [52] was 109%, the Activity [53] was 55% and the Activity [54] was 5%.
